In the library only some 3.7% were active in any assay of this set; here they are far more common.
PGE2 EP2 inh: human EP2 receptor antagonists, primary screen, TR-FRET cAMP, C6 glioma cells | Prostaglandin E2 receptor EP2 subtype (Homo sapiens), P43116 | C6 glioma cells expressing human EP2; cells stimulated with saturating PGE2 | inhibition, % at 25 µM | 0.52% of 260,000 active;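 active = percent inhibition above 40 after rounding to a whole number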;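 also: rat C6 glioma host cells with rolipram phosphodiesterase inhibitor present; the protocol text gives 20 µM as final concentration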
Target sequence (P43116 whole entry, looked up): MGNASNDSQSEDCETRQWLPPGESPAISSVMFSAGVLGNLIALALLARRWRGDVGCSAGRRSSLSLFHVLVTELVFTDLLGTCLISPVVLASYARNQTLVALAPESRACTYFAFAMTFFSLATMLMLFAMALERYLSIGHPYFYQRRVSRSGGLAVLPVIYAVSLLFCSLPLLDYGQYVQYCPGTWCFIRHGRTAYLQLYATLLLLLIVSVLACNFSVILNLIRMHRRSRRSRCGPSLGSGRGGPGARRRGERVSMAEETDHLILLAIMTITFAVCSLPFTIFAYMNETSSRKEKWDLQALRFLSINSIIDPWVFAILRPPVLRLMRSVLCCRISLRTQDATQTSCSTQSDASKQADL
CHO parental Ca: ATP-evoked calcium signal inhibitors, parental CHO, primary screen, counter-screen for OX1R antagonist project, cell-based, fluorescence, Fluo-8 calcium dye | 0.63% of 330,000 active | inhibition, % at 5.6 µM | parental CHO-K1, ATP-induced calcium, Fluo-8 fluorescence;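 active = inhibition above that plate's mean sample inhibition plus 3 SD, cut at about 26% in these data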;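 also: 0% = ATP-challenged DMSO wells and 100% = DMSO wells without ATP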
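Material: Parental CHO cells | Reagent: ATP | Compound dosing: Single nominal dose of 5.6 µM per compound | Detection: Intracellular calcium via Fluo-8 no-wash fluorescent dye | Read-out: % inhibition of ATP-induced calcium mobilization | Benchmarks: Low control ATP plus DMSO, high control DMSO only | Replicates: Singlicate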
OX1R antag-1: antagonists of human orexin 1 receptor (OX1R); OX1R-expressing cells, FRET antagonist read-out; 1.8% of 330,000 active; inhibition, % at 6.6 µM; Orexin/Hypocretin receptor type 1 (Homo sapiens), O43613; AID 485270, 2010; in the data active = inhibition mostly above about 38%, no sharp cut-off; inactive = mostly below about 40%;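 also: 0% = agonist challenge alone and 100% = reference antagonist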
OX1R antag-2: OX1R (HCRTR1) antagonists, primary screen, fluorescence, CHO/OX1R cells, Fluo-8 calcium, orexin A. Fluo-8 calcium fluorescence. 0.43% of 330,000 active. AID 434989, 2010. inhibition, % at 5 µM. Orexin/Hypocretin receptor type 1 (Homo sapiens), O43613;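 active = inhibition above its plate's threshold, mean inhibition of all tested compounds on the plate plus 3 SD, cut at about 37% in these data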;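 also: 0% = orexin A challenge wells and 100% = SB-334867-A antagonist wells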
EP2 mod: EP2 receptor modulators, cAMP readout, primary screen, cell-based, HTRF cAMP, PGE2 stimulation; Prostaglandin E2 receptor EP2 subtype (Homo sapiens), P43116; EP2-expressing cells, cAMP HTRF FRET, PGE2 co-stimulation; induction, % at 25 µM; 0.83% of 260,000 active;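 active = compounds whose cAMP rise, as percent of the full-agonist control response, exceeds 60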;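 also: rat C6 glioma line stably carrying human EP2 under a CMV promoter; the protocol text gives 20 µM as final concentration; 100% = response of wells given 1 µM PGE2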
GPR7 antagonist: GPR7 receptor antagonists, primary screen, cell-based, fluorescence, single concentration. Neuropeptides B/W receptor type 1 (Homo sapiens), P48145. GPR7-expressing cells, fluorescence antagonist assay. inhibition, % at 4.4 µM. 1.1% of 290,000 active. AID 1861, 2009; in the data active = inhibition above about 16%, passing the limit was not always enough;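 also: cells stimulated with the agonist NPW; 0% = agonist with vehicle and 100% = vehicle without agonist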
* = called active by the depositor; / = no result shown.

SMILES | PGE2 EP2 inh | CHO parental Ca | OX1R antag-1 | OX1R antag-2 | EP2 mod | GPR7 antagonist
CC(=O)/C(=N/Nc1cccc(Cl)c1)Sc1nnc(C(O)c2ccccc2)n1-c1ccccc1 (stereo unspecified) | 6 | -25 | 7 | -30 | 4 | 27*
Cc1ccc(N/C(N)=N/c2nc(CSc3nnc(C)s3)cc(=O)[nH]2)c(C)c1 | 5 | -12 | 10 | -27 | -19 | 31*
COCc1cc(C)nc2sc3c(=O)n(Cc4ccco4)nnc3c12 | 10 | / | / | / | 22 | -16
CCCNC1=C(N(C(C)=O)c2cccc(F)c2)C(=O)c2ccccc2C1=O | 7 | -5 | 68* | -17 | -14 | 3
COc1ccccc1-c1nc(C#N)c(N2CCN(Cc3ccccc3)CC2)o1 | 7 | -17 | 16 | -28 | -41 | -10
CC[n+]1c(/C=C/N(C)c2ccccc2)oc2ccc(Cl)cc21 | 5 | -5 | 6 | -4 | 6 | -8
COc1c(C)cc(C(=O)C2CCCN(C(=O)c3ccoc3)C2)cc1C (stereo unspecified) | 5 | -15 | 51* | -13 | -33 | -10
O=C(COc1ccc([N+](=O)[O-])cc1)Nc1nc(-c2ccccn2)cs1 | / | 4 | 10 | -8 | / | /
CCn1c(SCC(=O)Nc2nc(-c3ccc(C)cc3)cs2)nnc1-c1ccccc1O | 16 | 33* | 56 | 36 | -28 | 4
Cc1cc(CN(CCCn2ccnc2)Cc2ccccc2F)c(C)n1-c1cccnc1 | 8 | / | / | / | 19 | /
N#Cc1cc([N+](=O)[O-])ccc1NC(=O)CSc1n[nH]c(=O)n1C1CC1 | / | -1 | 33* | -4 | / | /
CC(OC(=O)c1cc(S(=O)(=O)N(C)c2ccccc2)ccc1Cl)C(=O)Nc1ccc2c(c1)OCCO2 (stereo unspecified) | 8 | -5 | 46* | -16 | 13 | -6
CCn1c2ccccc2c2nnc(SCCCn3c(=O)[nH]c4ccccc43)nc21 | 6 | -34 | 36* | -30 | 33 | -2
COc1ccc(-c2nnc(SCC(=O)Nc3nccs3)n2C)cc1 | 8 | / | / | / | -13 | /
O=c1cc(-c2c(F)c(F)c(F)c(F)c2F)oc2ccccc12 | 11 | -1 | 43 | 15 | -14 | -17
O=C1C=CC(=O)N1c1ccc(OC(F)F)cc1 | 109* | 3 | 10 | 11 | -62 | -1
CCCC(=O)Nc1c(-c2ccccc2)c(=O)c(C)nn1-c1ccccc1 | 12 | -6 | 4 | 12 | 18 | -12
CCc1ccc(N=Nc2ccc(O)c3[nH]cnc23)cc1 | / | 30 | -1 | 47* | / | /
Cc1cc(C(C#N)c2ccc(Cl)cc2)c(Cl)cc1NC(=O)c1cc(I)cc(I)c1O (stereo unspecified) | / | 47* | 62* | 29 | / | /
CC(Sc1nnc(Nc2ccccc2F)s1)C(=O)NC1CC1 (stereo unspecified) | / | -12 | 14 | -14 | / | /
CC(C)Oc1ccc(C(=O)NC2CCCCC2)cc1 | 10 | -6 | 20 | -11 | -6 | 8
COc1ccc(CN2CCNC(=O)C2CC(=O)NC2CCCCCC2)c(F)c1 (stereo unspecified) | / | -26 | 2 | -17 | / | -9
CCCn1c(SCC(=O)N(CC)CC)nnc1-c1ccncc1 | 8 | -9 | 15 | -15 | 6 | 11
C=CCn1c(NC(=O)c2ccccc2Cl)c(C#N)c2nc3ccccc3nc21 | 12 | 8 | 69* | -3 | -3 | 1
Cc1ccccc1OCCNc1cc(N2CCCCC2)ccc1[N+](=O)[O-] | 9 | 37* | 18 | -4 | 10 | -3
COc1cc2cnncc2cc1OC | 5 | -10 | 6 | -3 | 17 | 3
CCOc1ccc(N(C(=O)c2cnsn2)C(C(=O)NC2CCCCC2)c2ccncc2)cc1 (stereo unspecified) | 6 | -18 | 24 | -17 | -2 | 17

High-throughput results as filed in PubChem BioAssay.
